Test results published in ChEMBL document CHEMBL1156841, “Carbonic anhydrase activators: activation of the beta-carbonic anhydrases from the pathogenic fungi Candida albicans and Cryptococcus neoformans with amines and amino acids” (Bioorg Med Chem, 2010).

T1: Carbonic anhydrase (Candida albicans (strain SC5314 / ATCC MYA-2876) (Yeast)) (UniProt Q5AJ71)
T1 sequence (whole entry): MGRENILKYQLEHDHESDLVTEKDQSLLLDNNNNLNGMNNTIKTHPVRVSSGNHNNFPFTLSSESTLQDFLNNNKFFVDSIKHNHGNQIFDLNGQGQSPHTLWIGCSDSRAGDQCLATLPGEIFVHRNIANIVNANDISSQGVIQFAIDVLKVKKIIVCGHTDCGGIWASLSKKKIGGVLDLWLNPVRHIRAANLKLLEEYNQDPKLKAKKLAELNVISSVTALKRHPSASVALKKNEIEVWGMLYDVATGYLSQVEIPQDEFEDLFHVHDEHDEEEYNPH

T2: Carbonic anhydrase 2 (Cryptococcus neoformans) (UniProt Q3I4V7)
T2 sequence (whole entry): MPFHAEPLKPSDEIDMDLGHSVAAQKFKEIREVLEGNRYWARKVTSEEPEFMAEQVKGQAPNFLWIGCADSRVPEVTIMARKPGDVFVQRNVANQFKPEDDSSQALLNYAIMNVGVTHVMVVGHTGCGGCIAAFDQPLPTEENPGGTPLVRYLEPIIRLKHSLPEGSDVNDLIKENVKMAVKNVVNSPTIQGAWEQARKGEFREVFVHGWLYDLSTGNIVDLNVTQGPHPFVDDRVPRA

B1: Carbonic anhydrase (Candida albicans (strain SC5314 / ATCC MYA-2876) (Yeast)), Q5AJ71 (protein)
chain: T1 sequence (whole entry)
B2: Carbonic anhydrase 2 (Cryptococcus neoformans), Q3I4V7 (protein)
chain: T2 sequence (whole entry)

Tests used:
[1] = target: T1, Carbonic anhydrase (Candida albicans (strain SC5314 / ATCC MYA-2876) (Yeast)); experiment: Activation of Candida albicans beta-carbonic anhydrase Nce103 by stopped flow CO2 hydration assay
In short: (§1)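 Recombinant enzyme (prepared as in earlier work) preincubated with activator 15 min at room temperature. Stopped-flow CO2 hydration at 25 °C followed for 10 s, read with phenol red (0.2 mM) at 557 nm. Buffer was 20 mM Tris pH 8.3 with 20 mM NaClO4. CO2 ranged 1.7–17 mM. Initial velocity came from at least six traces of the first 5–10% of reaction, with the uncatalyzed rate subtracted. KA was fitted from activation versus activator concentration, using dilutions from a 10 mM aqueous stock. Mean of at least three determinations.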

[2] = target: T2, Carbonic anhydrase 2 (Cryptococcus neoformans); experiment: Activation of Cryptococcus neoformans beta-carbonic anhydrase Can2 by stopped flow CO2 hydration assay; in short: as §1
[3] = substrate: NCCc1c[nH]cn1; conditions: Candida albicans; 10 uM
[4] = substrate: NCCc1c[nH]cn1; conditions: Candida albicans
[5] = substrate: NCCc1c[nH]cn1; conditions: Cryptococcus neoformans; 10 uM
[6] = substrate: NCCc1c[nH]cn1; conditions: Cryptococcus neoformans

Molecule	KA [1]	KA [2]	further results
N[C@H](Cc1ccc(O)c(O)c1)C(=O)O	2.5 µM	35.1 µM	
NCc1ccccn1	29.1 µM	47 µM	
N[C@H](Cc1ccccc1)C(=O)O	8.4 µM	45.2 µM	
N[C@@H](Cc1ccccc1)C(=O)O	15.5 µM	44.1 µM	
NCCN1CCOCC1	25.4 µM	40.1 µM	
N[C@H](Cc1c[nH]cn1)C(=O)O	19.5 µM	47.2 µM	
N[C@@H](Cc1c[nH]cn1)C(=O)O	24.1 µM	45 µM	
CNC[C@@H](O)c1ccc(O)c(O)c1	13.2 µM	32.8 µM	
N[C@H](Cc1c[nH]c2ccccc12)C(=O)O	43 µM	42.1 µM	
N[C@@H](Cc1ccc(O)c(O)c1)C(=O)O	0.96 µM	43.3 µM	
NCCc1ccccn1	30.2 µM	46.3 µM	
NCCN1CCNCC1	17.3 µM	44.9 µM	
N[C@@H](Cc1ccc(O)cc1)C(=O)O	46.1 µM	29.5 µM	
NCCc1c[nH]c2ccc(O)cc12	28.6 µM	46.7 µM	
Nc1ccc(C[C@H](N)C(=O)O)cc1	23.7 µM	30.4 µM	
N[C@@H](Cc1c[nH]c2ccccc12)C(=O)O	19.2 µM	28.7 µM	
NCCc1ccc(O)c(O)c1	18.5 µM	34.6 µM	
NCCc1c[nH]cn1	18.4 µM	33.2 µM	
B1			kcat [3]: 20.1 ×10⁵ /s; Km [4]: 8.2 mM; kcat [4]: 8 ×10⁵ /s
B2			kcat [5]: 6.8 ×10⁵ /s; Km [6]: 9 mM; kcat [6]: 3.9 ×10⁵ /s
